Assays:
KM12 [1] = experiment: Induction of apoptosis in human KM12 cells assessed as viable cells at 250 nM measured after 48 hrs by AnnexinV-FITC/PI staining based flowcytometry assay relative to control; type: functional; conditions: read-out: Activity
Summary of the method: (§1)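 10^5 cells in Annexin V binding buffer stained with FITC-Annexin V and PI for 10 min at room temperature in the dark, diluted with PBS and analysed by flow cytometry (FITC 494/518 nm, PI 535/617 nm).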

KM12 [2] = experiment: Induction of apoptosis in human KM12 cells assessed as necrotic cells at 500 nM measured after 48 hrs by AnnexinV-FITC/PI staining based flowcytometry assay relative to control; type: functional; summary of the method: as §1
KM12 [3] = experiment: Induction of apoptosis in human KM12 cells assessed as late apoptotic cells at 1000 nM measured after 48 hrs by AnnexinV-FITC/PI staining based flowcytometry assay relative to control; type: functional
Summary of the method: (§2)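 They were detached with trypsin, washed twice in PBS, and 10^5 cells were suspended in Annexin V binding buffer. Cells were stained with FITC-Annexin V and PI for 10 min at room temperature in the dark, diluted with PBS and analysed by flow cytometry.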

KM12 [4] = experiment: Induction of apoptosis in human KM12 cells assessed as necrotic cells at 1000 nM measured after 48 hrs by AnnexinV-FITC/PI staining based flowcytometry assay relative to control; type: functional; summary of the method: as §2
KM12 [5] = experiment: Cell cycle arrest in human KM12 cells assessed as accumulation of cells at G2 phase at 62.5 nM measured after 48 hrs by AnnexinV-FITC/PI staining based flowcytometry method relative to control; type: functional
KM12 [6] = experiment: Cell cycle arrest in human KM12 cells assessed as accumulation of cells at less G1 phase at 125 nM measured after 48 hrs by AnnexinV-FITC/PI staining based flowcytometry method relative to control; type: functional
KM12 [7] = experiment: Cell cycle arrest in human KM12 cells assessed as accumulation of cells at G2 phase at 250 nM measured after 48 hrs by AnnexinV-FITC/PI staining based flowcytometry method relative to control; type: functional
KM12 [8] = experiment: Cell cycle arrest in human KM12 cells assessed as accumulation of cells at less G1 phase at 500 nM measured after 48 hrs by AnnexinV-FITC/PI staining based flowcytometry method relative to control; type: functional
KM12 [9] = experiment: Cell cycle arrest in human KM12 cells assessed as accumulation of cells at S phase at 1000 nM measured after 48 hrs by AnnexinV-FITC/PI staining based flowcytometry method relative to control; type: functional
[10] = target: BDNF/NT-3 growth factors receptor (Homo sapiens, UniProt Q16620); experiment: Inhibition of recombinant His-tagged human TRKB expressed in baculovirus expression system at 1 uM measured by select screen assay relative to control
Summary of the method: (§3)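 Single-concentration profiling at 1.0 µM in a 28-kinase SelectScreen panel; percent inhibition reported.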

[11] = target: Receptor-type tyrosine-protein kinase FLT3 (Homo sapiens) (UniProt P36888); experiment: Inhibition of recombinant His-tagged human FLT3 expressed in baculovirus expression system at 1 uM measured by select screen assay relative to control; summary of the method: as §3
[12] = target: Aurora kinase A (Homo sapiens) (UniProt O14965); experiment: Inhibition of recombinant His-tagged full length human Aurora A expressed in baculovirus expression system at 1 uM measured by select screen assay relative to control; summary of the method: as §3
[13] = target: Dual specificity mitogen-activated protein kinase kinase 1 (Homo sapiens) (UniProt Q02750); experiment: Inhibition of recombinant His-tagged full length human MEK expressed in baculovirus expression system at 1 uM measured by select screen assay relative to control; summary of the method: as §3
[14] = target: Serine/threonine-protein kinase TBK1 (Homo sapiens) (UniProt Q9UHD2); experiment: Inhibition of recombinant GST-tagged full length human TBK1 expressed in baculovirus expression system at 1 uM measured by select screen assay relative to control; summary of the method: as §3
[15] = target: Epidermal growth factor receptor (Homo sapiens) (UniProt P00533); experiment: Inhibition of recombinant GST-tagged human EGFR (668 to 1210) expressed in baculovirus expression system at 1 uM measured by select screen assay relative to control; summary of the method: as §3
[16] = target: Serine/threonine-protein kinase PLK4 (Homo sapiens) (UniProt O00444); experiment: Inhibition of recombinant GST-tagged human PLK4 expressed in baculovirus expression system at 1 uM measured by select screen assay relative to control; summary of the method: as §3
[17] = target: Mitogen-activated protein kinase 3 (Homo sapiens) (UniProt P27361); experiment: Inhibition of recombinant GST-tagged full length human ERK1 expressed in Escherichia coli expression system at 1 uM measured by select screen assay relative to control; summary of the method: as §3
[18] = target: Serine/threonine-protein kinase pim-1 (Homo sapiens) (UniProt P11309); experiment: Inhibition of recombinant His-tagged full length human PIM1 expressed in baculovirus expression system at 1 uM measured by select screen assay relative to control; summary of the method: as §3
[19] = Stability in human plasma assessed as compound remaining incubated for 0 mins by LC-MS/MS analysis; type: ADME, cell-free; conditions: read-out: Stability
Summary of the method: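 Pooled frozen human plasma thawed at 37 °C, centrifuged to remove clots, pH adjusted to 7.4 if required. Spiked to 2 µM final (from 100 µM dosing solution), in duplicate, incubated at 37 °C in a water bath. Sampled at 0, 10, 30, 60 and 120 min, quenched with acetonitrile stop solution containing internal standards, centrifuged, and supernatant analysed by LC-MS/MS for percent remaining.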

[20] = Clearance in human microsomes assessed as half life at 100 uM measured after 60 mins by LC-MS/MS analysis; type: ADME, Liver, Microsome
Summary of the method: (§4)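 Pooled human liver microsomes were diluted to 0.59 mg/mL (working solution) in 100 mM potassium phosphate buffer and pre-warmed at 37 °C. Compound was added from a 100 µM working solution, with NADPH cofactor prepared in 10 mM MgCl2. Incubation ran at 37 °C for 60 min. Aliquots were quenched at 5, 15, 30, 45 and 60 min. A control without NADPH was run in buffer. Samples were analysed by LC-MS/MS.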

[21] = Clearance in human liver assessed as half life at 100 uM measured after 60 mins by LC-MS/MS analysis; type: ADME, Microsome; conditions: microsomes, 1 h; summary of the method: as §4
CYP2C19 = CYP2C19 (Homo sapiens, UniProt P33261); experiment: Inhibition of CYP2C19 in human liver microsomes at 10 uM preincubated for 10 mins followed by addition of NADPH and measured after 15 mins by LC-MS/MS analysis; type: ADME; conditions: time 25 min
Summary of the method: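 Pooled human liver microsomes (0.253 mg/mL) with test compound at 10 µM and probe substrates: phenacetin (CYP1A2), diclofenac (CYP2C9), S-mephenytoin (CYP2C19), dextromethorphan (CYP2D6), midazolam (CYP3A4). 10 min preincubation at 37 °C, NADPH-regenerating system added, 15 min at 37 °C. Stopped with cold acetonitrile containing tolbutamide/labetalol internal standards, centrifuged, supernatant read by LC-MS/MS; % inhibition.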

[22] = AUC (last) in Sprague dawley rat at 3 mg/kg, po; type: ADME, organism-based; parameters: time 0 - last, route oral, dose 3 mg/kg; conditions: in vivo
Summary of the method: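 Blood was collected into heparin tubes at specified time points and centrifuged at once (4 °C, 4000 rpm, 20 min). Plasma levels were quantified by LC-MS/MS. Parameters came from noncompartmental analysis.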

[23] = MRT in Sprague dawley rat at 3 mg/kg, po; type: ADME, organism-based; conditions: in vivo
Summary of the method: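 Male-unspecified SD rats, n = 3 per group, single i.v. dose 1 mg/kg or oral 3 mg/kg. Blood drawn into heparin tubes at set times, centrifuged at 4 °C, plasma quantified by LC-MS/MS; noncompartmental parameters fitted.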

Serine/threonine-protein kinase TBK1 (Homo sapiens), sequence (Q9UHD2 whole entry): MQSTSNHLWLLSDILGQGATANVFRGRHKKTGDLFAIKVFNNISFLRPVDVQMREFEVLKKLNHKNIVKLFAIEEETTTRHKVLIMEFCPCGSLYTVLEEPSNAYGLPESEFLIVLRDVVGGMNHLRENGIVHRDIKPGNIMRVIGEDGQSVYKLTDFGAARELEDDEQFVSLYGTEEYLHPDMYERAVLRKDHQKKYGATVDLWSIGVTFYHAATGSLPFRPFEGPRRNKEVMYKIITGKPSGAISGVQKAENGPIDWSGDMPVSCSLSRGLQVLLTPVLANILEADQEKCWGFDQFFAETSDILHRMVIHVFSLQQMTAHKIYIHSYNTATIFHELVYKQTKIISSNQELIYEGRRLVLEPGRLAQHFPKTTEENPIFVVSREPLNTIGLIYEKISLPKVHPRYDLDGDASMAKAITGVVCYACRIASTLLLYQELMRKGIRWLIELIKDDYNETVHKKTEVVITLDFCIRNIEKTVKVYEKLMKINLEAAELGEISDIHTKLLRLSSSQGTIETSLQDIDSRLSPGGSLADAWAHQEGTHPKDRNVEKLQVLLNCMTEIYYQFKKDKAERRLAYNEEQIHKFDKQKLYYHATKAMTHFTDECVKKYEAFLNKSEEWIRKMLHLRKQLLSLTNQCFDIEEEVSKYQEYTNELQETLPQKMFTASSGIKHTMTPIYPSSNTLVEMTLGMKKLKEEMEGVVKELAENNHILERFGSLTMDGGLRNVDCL
Dual specificity mitogen-activated protein kinase kinase 1 (Homo sapiens), sequence (Q02750 whole entry): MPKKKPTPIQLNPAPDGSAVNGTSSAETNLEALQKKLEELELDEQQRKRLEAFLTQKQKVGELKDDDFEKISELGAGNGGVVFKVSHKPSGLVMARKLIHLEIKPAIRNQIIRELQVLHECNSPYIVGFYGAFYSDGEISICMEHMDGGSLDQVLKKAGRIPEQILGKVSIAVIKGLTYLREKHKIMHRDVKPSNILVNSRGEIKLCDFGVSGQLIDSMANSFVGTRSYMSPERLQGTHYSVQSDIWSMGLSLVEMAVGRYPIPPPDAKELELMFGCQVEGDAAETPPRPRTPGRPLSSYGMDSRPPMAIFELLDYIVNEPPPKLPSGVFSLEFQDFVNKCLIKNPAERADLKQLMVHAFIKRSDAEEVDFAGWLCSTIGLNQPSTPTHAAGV
Serine/threonine-protein kinase PLK4 (Homo sapiens), sequence (O00444 whole entry): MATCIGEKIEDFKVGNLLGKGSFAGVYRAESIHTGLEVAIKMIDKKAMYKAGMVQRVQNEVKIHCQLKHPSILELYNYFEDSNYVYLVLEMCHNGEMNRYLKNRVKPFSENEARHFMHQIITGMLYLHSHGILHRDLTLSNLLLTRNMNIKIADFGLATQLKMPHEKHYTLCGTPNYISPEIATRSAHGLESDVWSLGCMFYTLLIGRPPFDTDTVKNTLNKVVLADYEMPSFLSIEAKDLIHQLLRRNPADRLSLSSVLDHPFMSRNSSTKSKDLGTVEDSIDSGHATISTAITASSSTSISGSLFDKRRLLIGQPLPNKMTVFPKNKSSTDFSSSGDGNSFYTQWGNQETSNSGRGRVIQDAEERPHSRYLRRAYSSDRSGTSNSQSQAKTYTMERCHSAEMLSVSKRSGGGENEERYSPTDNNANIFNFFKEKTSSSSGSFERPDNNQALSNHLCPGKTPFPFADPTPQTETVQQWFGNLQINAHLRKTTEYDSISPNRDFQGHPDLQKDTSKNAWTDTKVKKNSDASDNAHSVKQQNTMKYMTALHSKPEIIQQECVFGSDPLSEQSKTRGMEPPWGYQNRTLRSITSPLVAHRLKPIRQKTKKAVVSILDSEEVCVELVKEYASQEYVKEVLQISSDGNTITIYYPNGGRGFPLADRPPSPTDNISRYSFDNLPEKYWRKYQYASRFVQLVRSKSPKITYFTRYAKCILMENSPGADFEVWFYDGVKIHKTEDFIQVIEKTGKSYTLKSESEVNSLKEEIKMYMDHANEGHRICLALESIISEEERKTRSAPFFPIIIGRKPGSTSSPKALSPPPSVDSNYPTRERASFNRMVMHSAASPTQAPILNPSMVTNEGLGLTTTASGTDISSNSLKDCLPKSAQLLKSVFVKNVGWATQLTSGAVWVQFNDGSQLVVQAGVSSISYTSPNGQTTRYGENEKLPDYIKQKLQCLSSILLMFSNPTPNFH
Mitogen-activated protein kinase 3 (Homo sapiens), sequence (P27361 whole entry): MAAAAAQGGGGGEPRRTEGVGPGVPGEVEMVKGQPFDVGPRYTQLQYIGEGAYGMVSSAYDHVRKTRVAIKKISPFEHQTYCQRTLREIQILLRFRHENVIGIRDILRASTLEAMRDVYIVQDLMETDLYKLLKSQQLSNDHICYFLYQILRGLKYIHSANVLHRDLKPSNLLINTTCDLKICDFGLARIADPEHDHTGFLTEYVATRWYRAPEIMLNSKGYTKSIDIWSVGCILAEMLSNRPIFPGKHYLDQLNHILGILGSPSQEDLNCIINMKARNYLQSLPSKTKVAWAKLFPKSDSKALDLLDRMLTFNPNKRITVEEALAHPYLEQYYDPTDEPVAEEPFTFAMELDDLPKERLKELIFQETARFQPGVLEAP
Receptor-type tyrosine-protein kinase FLT3 (Homo sapiens), sequence (P36888 whole entry): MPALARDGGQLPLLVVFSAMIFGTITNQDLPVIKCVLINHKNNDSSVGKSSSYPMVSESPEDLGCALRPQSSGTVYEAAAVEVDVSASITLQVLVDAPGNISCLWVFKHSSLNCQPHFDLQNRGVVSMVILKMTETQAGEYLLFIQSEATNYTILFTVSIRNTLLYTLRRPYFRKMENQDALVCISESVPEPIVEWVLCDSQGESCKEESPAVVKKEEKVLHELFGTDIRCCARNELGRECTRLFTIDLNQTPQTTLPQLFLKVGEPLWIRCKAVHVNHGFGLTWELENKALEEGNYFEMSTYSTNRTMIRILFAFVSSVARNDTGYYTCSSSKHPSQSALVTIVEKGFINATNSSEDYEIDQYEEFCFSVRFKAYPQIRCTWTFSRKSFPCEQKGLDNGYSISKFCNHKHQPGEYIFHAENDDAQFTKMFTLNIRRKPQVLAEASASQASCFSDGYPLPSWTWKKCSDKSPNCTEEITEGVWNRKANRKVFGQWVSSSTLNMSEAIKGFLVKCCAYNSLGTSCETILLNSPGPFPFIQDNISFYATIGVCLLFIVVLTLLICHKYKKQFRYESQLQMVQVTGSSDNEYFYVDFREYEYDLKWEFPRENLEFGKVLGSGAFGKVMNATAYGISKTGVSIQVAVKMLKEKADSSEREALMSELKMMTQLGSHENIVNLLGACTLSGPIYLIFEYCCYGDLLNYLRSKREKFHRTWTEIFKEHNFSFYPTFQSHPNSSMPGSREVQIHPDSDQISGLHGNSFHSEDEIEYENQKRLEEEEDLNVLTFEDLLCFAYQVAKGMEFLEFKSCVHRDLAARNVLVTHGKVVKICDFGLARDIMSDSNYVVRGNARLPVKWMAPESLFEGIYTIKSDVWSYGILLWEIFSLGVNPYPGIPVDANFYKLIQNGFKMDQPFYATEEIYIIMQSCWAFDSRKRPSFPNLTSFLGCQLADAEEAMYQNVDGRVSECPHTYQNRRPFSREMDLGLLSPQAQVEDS
Epidermal growth factor receptor (Homo sapiens), sequence (P00533 whole entry): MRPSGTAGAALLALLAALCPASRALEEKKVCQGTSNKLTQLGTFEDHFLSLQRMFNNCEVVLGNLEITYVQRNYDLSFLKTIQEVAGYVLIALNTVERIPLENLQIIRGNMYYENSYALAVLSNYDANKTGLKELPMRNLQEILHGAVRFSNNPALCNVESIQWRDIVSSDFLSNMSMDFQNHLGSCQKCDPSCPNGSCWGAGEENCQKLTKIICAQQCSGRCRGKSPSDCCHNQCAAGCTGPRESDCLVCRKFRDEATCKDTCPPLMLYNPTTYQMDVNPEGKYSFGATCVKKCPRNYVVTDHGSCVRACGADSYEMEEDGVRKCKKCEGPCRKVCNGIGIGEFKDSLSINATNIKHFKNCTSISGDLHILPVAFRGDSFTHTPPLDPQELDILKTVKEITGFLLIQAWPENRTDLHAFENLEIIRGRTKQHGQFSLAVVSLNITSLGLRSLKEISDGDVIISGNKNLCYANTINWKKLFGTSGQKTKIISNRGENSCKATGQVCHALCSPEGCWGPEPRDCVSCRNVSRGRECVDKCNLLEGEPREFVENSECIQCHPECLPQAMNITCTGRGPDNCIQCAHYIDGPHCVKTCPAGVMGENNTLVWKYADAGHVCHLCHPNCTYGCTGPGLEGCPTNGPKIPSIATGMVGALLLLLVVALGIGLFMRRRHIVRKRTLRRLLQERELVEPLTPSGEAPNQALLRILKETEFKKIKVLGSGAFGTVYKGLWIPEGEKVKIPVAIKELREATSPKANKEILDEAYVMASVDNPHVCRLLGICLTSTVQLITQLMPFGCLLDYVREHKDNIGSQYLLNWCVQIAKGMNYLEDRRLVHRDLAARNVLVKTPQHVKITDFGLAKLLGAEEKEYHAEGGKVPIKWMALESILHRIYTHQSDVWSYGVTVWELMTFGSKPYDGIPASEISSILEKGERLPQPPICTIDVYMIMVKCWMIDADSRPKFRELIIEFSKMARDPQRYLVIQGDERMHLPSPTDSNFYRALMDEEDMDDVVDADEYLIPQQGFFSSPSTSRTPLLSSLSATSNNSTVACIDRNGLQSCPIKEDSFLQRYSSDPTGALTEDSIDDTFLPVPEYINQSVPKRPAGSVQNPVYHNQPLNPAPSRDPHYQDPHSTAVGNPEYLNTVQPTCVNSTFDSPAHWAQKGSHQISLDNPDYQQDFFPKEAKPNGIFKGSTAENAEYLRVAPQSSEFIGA
Serine/threonine-protein kinase pim-1 (Homo sapiens), sequence (P11309 whole entry, looked up): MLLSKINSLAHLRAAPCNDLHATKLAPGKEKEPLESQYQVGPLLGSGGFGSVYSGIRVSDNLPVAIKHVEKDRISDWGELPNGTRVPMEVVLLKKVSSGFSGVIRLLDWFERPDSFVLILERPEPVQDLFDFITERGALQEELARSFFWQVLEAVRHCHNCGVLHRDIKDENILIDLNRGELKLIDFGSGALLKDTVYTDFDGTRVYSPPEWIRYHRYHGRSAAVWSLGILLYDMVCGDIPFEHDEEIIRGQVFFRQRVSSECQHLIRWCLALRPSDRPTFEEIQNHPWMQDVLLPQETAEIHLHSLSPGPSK

**Q.** For `CN1CCN(c2ccc(C(=O)Nc3n[nH]c4c3CN(Cc3cc(F)cc(F)c3)C4(C)C)cc2)CC1`, which viability at 0.25 µM (KM12 [1]) is on record?
**A.** 30.2%

**Q.** And the Activity (KM12 [2])?
**A.** 0.06%

**Q.** And the Activity (KM12 [3])?
**A.** 39.95%

**Q.** And the Activity (KM12 [4])?
**A.** 0.04%

**Q.** What about the Activity (KM12 [5]) of the same compound?
**A.** 15.8%

**Q.** What about the Activity (KM12 [6]) of the same compound?
**A.** 7.36%

**Q.** What about the Activity (KM12 [7]) of the same compound?
**A.** 9.26%

**Q.** And the Activity (KM12 [8])?
**A.** 7.65%

**Q.** And the Activity (KM12 [9])?
**A.** 7.22%

**Q.** What about the inhibition [10] of the same compound?
**A.** 100%

**Q.** And the inhibition [11]?
**A.** 31%

**Q.** And the inhibition [12]?
**A.** 11%

**Q.** And the inhibition [13]?
**A.** 8%

**Q.** What about the inhibition [14] of the same compound?
**A.** 7%

**Q.** And the inhibition [15]?
**A.** 4%

**Q.** What about the inhibition [16] of the same compound?
**A.** 0%

**Q.** What about the inhibition [17] of the same compound?
**A.** 0%

**Q.** And the inhibition [18]?
**A.** 0%

**Q.** And the remaining at 0 h [19]?
**A.** 100%

**Q.** And the microsomal CLint at 100 µM [20]?
**A.** 46.8 µL/min/mg

**Q.** What about the CLH [21] of the same compound?
**A.** 42.1 µL/min/mg

**Q.** And the inhibition at 0.25 h, 10 µM (CYP2C19)?
**A.** 11.5%

**Q.** And the AUC(0-t) [22]?
**A.** 2700 ng·h/mL

**Q.** What about the MRT [23] of the same compound?
**A.** 3.49 h

Source: ChEMBL document CHEMBL4840303, “Design, synthesis, biological evaluation and pharmacophore model analysis of novel tetrahydropyrrolo[3,4-c]pyrazol derivatives as potential TRKs inhibitors” (Eur J Med Chem, 2021)
